From PMC3590845 (Bioorganic & medicinal chemistry, 2012)
Each block holds one compound with its values, some of them ahead of it.

Columns and labels:
[1] = GSH-activated NO release by chemiluminescence; type: physicochemical; settings: 4 mM GSH; for NO yield (mol)/mol of compound mean (SE): pH 7.4 phosphate buffer, 37 °C; for NO release on reaction with GSH (in words): chemiluminescence assay
Summary of the method: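 Pre-warmed (37 °C) pH 7.4 phosphate buffer with 4 mM GSH was sparged with inert gas until the detector response was steady. Test compound was then injected to start the reaction, and NO release was followed over time. The integrated release curve gave mol NO released per mol compound.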

H1703 cells [2] = experiment: Western blot of stress signaling and apoptosis; type: cell-based, human; settings: 1 μM
Summary of the method: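 After treatment of H1703 cells, lysates were immunoblotted for caspase 3, caspase 7, PARP, phospho-SAPK/JNK, phospho-c-jun and ATF3. PARP was scored as the full-length band versus the 89-kDa cleaved fragment.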

[3] = test system: H1703 cells xenografted in athymic mice; experiment: H1703 xenograft in athymic mice; type: in vivo; settings: 20 μmol/kg ip, five times a week for four weeks
Summary of the method: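 H1703 cells (5 × 10^6) were injected s.c. into one flank of 7-week-old female athymic NCr-nu/nu mice. Dosing started once tumors reached 2 × 2 × 2 mm3, typically after four weeks. Test compound was given as Pluronic P123 micelles, and controls received vehicle (2.25% Pluronic P123 in PBS) ip. Body weights were recorded three times weekly.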

H1703 cells [4] = experiment: In vitro metabolism in cells followed by LC/MS; type: in vitro ADME, human; settings: compound 12 at 5 μM for 5, 30 and 60 min
Summary of the method: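 H1703 cells were plated in flasks, incubated overnight at 37 °C, then exposed to test compound. At each time point, cells were scraped into 10 mM HCl and lysed by freeze–thaw, then 5-sulfosalicylic acid was added. After spinning at 8000×g for 10 min, supernatants were run on C18 LC/MS (APCI positive ions, water/acetonitrile/0.1% formic acid gradient). Parent and arylated-GSH ions were tracked as extracted ion chromatograms.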

Compound: CCOC(=O)N1CCCN(/[N+]([O-])=N/Oc2ccc([N+](=O)[O-])cc2[N+](=O)[O-])CC1 [Compound 2, reference compound]
NO yield (mol)/mol of compound mean (SE) [1]: 2.00 (0.04) mol/mol of compound

Compound: CCOC(=O)N1CCN(/[N+]([O-])=N/Oc2ccc([N+](=O)[O-])cc2C#N)CC1 [Compound 12]
ATF3 level (H1703 cells [2]): upregulated
Apoptosis (cleavage of PARP and caspases 3 and 7) (H1703 cells [2]): activated within 4 h
SAPK/JNK stress signaling pathway (H1703 cells [2]; phosphorylation of SAPK/JNK and c-jun after 4 h): activated
NO release on reaction with GSH (in words) [1]: essentially quantitative amounts of NO
NO yield (mol)/mol of compound mean (SE) [1]: 2.04 (0.01) mol/mol of compound
Body weights [3]: did not affect body weights
Decomposition / metabolic turnover in cells (H1703 cells [4]): over 1 h

Compound: CCOC(=O)N1CCCN(/[N+]([O-])=N/Oc2ccc([N+](=O)[O-])cc2C#N)CC1 [Compound 15]
NO release on reaction with GSH (in words) [1]: essentially quantitative amounts of NO
NO yield (mol)/mol of compound mean (SE) [1]: 2.01 (0.03) mol/mol of compound

Compound: CCOC(=O)N1CCN(/[N+]([O-])=N/Oc2ccc([N+](=O)[O-])cc2[N+](=O)[O-])CC1 [JS-K, reference compound]
NO yield (mol)/mol of compound mean (SE) [1]: 1.96 (0.03) mol/mol of compound
Decomposition / metabolic turnover in cells (H1703 cells [4]): near complete metabolic turnover of JS-K in as few as ten minutes

The next lines start with the values.

NO release on reaction with GSH (in words) [1]: essentially quantitative amounts of NO
NO yield (mol)/mol of compound mean (SE) [1]: 2.02 (0.06) mol/mol of compound
Compound: CCOC(=O)N1CCN(/[N+]([O-])=N/Oc2ccc(C#N)cc2[N+](=O)[O-])CC1 [Compound 13]

NO release on reaction with GSH (in words) [1]: essentially quantitative amounts of NO
NO yield (mol)/mol of compound mean (SE) [1]: 1.96 (0.04) mol/mol of compound
Compound: CCOC(=O)N1CCCN(/[N+]([O-])=N/Oc2ccc(C#N)cc2[N+](=O)[O-])CC1 [Compound 16]
